CR mimetic SO – yeast age-related superoxide inhibition as caloric restriction mimetic; S. cerevisiae aged cells, superoxide DHE fluorescence; active compounds read low; superoxide response (% of plate mean), % at 10 µM; 330,000 compounds, 0.18% hits; AID 2690;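 active means superoxide response under a set limit, about three screen SD below normal, cut at about 65% in these data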;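 further: yeast aged for seven days with compound at 30 °C before DHE staining; 100% = average MFI of all compound-treated wells on the plate with controls excluded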
Efflux pump mplx – blocks antifungal efflux pumps in multiplex yeast assay | inhibition, % at 10 µM | S. cerevisiae Candida pump triplex, Nile Red efflux | AID 485275 | 330,000 compounds, 0.44% hits;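 active means plate passing quality check with inhibition over a set limit, or well fluorescence over plate mean plus 4 SD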;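 further: Nile Red retained in pooled yeast measured as flow cytometry median fluorescence; 0% = buffer negative control and 100% = Enniatin B positive control; higher means more Nile Red kept so more efflux inhibition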
Tb MetRS inh – Trypanosoma brucei MetRS inhibition. inhibition, % at 11.9 µM. 360,000 compounds, 0.4% hits. purified T. brucei MetRS, ATP depletion, Kinase-Glo luminescence;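 active means inhibition above a per-plate cutoff of the control wells' mean inhibition plus 3 SD, cut at about 5.5% in these data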;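 further: 0% = DMSO wells median and 100% = median of wells with control inhibitor compound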
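Dosing: 11.9 µM compound single dose, 0.9% DMSO; Assay system: purified T. brucei MetRS enzyme; Measured by: Kinase-Glo luciferase luminescence reporting remaining unconsumed ATP; Schedule: 15 min plus 2 h at 25 °C.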
HDAC3 inh – blocks human histone deacetylase 3 | O15379 | recombinant HDAC3, fluorogenic peptide/trypsin coupled, fluorescence | inhibition, % at 8.3 µM | 320,000 compounds, 0.15% hits | AID 2718; in the data active means inhibition above about 26%, passing the limit was not always enough; inconclusive means no clear call, values can overlap the other calls
Target sequence (O15379 whole entry, looked up): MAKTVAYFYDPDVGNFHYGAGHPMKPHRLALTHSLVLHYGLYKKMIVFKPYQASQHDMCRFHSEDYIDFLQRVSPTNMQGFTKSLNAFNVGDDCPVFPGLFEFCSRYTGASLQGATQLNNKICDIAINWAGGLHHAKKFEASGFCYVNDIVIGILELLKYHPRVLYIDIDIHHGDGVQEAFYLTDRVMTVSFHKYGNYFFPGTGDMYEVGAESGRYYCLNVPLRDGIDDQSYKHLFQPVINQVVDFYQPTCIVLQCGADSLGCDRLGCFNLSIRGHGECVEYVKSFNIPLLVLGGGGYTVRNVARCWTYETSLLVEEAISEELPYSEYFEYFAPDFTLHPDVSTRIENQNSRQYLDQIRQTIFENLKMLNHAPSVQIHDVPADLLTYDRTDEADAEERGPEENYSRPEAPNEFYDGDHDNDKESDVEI
IDE cell inh – cellular human IDE inhibition | HEK cells, FAbetaB cleavage, fluorescence polarization | inhibition, % at 5.59 µM | 320,000 compounds, 0.41% hits;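 active means percent inhibition above the average of all tested compounds plus 3 SD, set per screening campaign, cut at about 16% in these data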;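 further: IDE supplied by intact live HEK cells; FP after avidin binding of uncleaved biotin substrate so inhibition keeps polarization high; 0% = DMSO wells and 100% = 60 µM reference IDE inhibitor Ii1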
IDE cell activ – boosts human insulin-degrading enzyme activity in HEK cells. P14735. FAbeta-B cleavage, fluorescence polarization; 0% vehicle, 100% cell-free pure enzyme wells. activation, % at 5.96 µM. 340,000 compounds, 0.073% hits. AID 493087;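 active means activation above the mean of all tested compounds plus 3 SD, set per screening campaign, cut at about 17% in these data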
Yeast cmpd fluor – flagged as fluorescent in efflux inhibitor counter-screen. 1,700 compounds, 4% hits. S. cerevisiae AD/pABC3, compound fluorescence, flow cytometry. fluorescence ratio to DMSO, % at 10 µM. shares compounds with Efflux pump mplx;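 active means fluorescence ratio to DMSO above its plate's cutoff, the plate mean ratio plus 5 SD, cut at about 210% in these data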;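 further: unstained yeast with no Nile Red so the signal is compound autofluorescence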
Mdr1 pump inh – inhibitors of Candida albicans Mdr1 efflux pump; shares compounds with Efflux pump mplx; S. cerevisiae AD/CaMDR1, Nile Red efflux, flow cytometry; inhibition, % at 10 µM; 1,700 compounds, 1% hits; AID 588518; in the data active means inhibition above about 26%;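 further: 0% = DMSO vehicle and 100% = reference inhibitor; higher means more Nile Red retained so more efflux inhibition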
CaCdr2 efflux inh – blocks the Candida albicans Cdr2 efflux pump in yeast; shares compounds with Efflux pump mplx; S. cerevisiae AD/CaCDR2, Nile Red retention, flow cytometry; Nile Red retention ratio vs DMSO, % at 10 µM; 1,700 compounds, 4% hits; AID 588520; in the data active means Nile Red retention ratio vs DMSO above about 190%;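 further: higher ratio means more blocking of Cdr2 efflux of the dye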
CaCdr1 efflux inh – blocks the Candida albicans Cdr1 efflux pump in yeast; shares compounds with Efflux pump mplx; S. cerevisiae AD/CaCDR1, Nile Red efflux, flow cytometry; inhibition, % at 10 µM; 1,700 compounds, 1% hits;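 active means inhibition above the screen-wide mean plus twice its standard deviation, cut at about 32% in these data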
* marks the source's active call; other numbers are inactive results; ? = inconclusive; . = not tested or not shown. Rows were chosen to be rich in hits. Some 1.4% of all compounds tested hit in one or more screens of this group.

SMILES | CR mimetic SO | Efflux pump mplx | Tb MetRS inh | HDAC3 inh | IDE cell inh | IDE cell activ | Yeast cmpd fluor | Mdr1 pump inh | CaCdr2 efflux inh | CaCdr1 efflux inh
Cc1ccc(C)c(S(=O)(=O)Nc2ccc(O)c(Sc3ncn[nH]3)c2)c1 | 95.1 | 0.2 | -0.4 | 0.1 | 0.1 | 5.4 | 105.0 | -0.4 | 97.2 | -0.1
CCC(C(=O)N/N=C(\C)c1cccnc1)c1ccccc1 (stereo unspecified) | 76.6 | -0.1 | -0.2 | -1.7 | 0.0 | 2.7 | . | . | . | .
COc1ccc(/C=C/C(=O)O)cc1S(=O)(=O)Nc1ccc2c(c1)OCO2 | 93.5 | -0.1 | -0.4 | 2.7 | 2.9 | -1.3 | . | . | . | .
CC(=O)Nc1ccc(NC(=O)C(C)OC(=O)CNC(=O)c2cccs2)cc1 (stereo unspecified) | 95.0 | -0.1 | -0.2 | -10.3 | -2.4 | -1.2 | . | . | . | .
CCOc1ccc(C(C)=O)cc1COC(=O)CCc1cc(OC)c(OC)c(OC)c1 | 89.0 | 0.1 | 0.0 | -2.5 | 7.8 | -3.0 | . | . | . | .
CCN1CCN(CC(=O)Nc2cc(C(F)(F)F)ccc2OCCOC)CC1 | 112.4 | 1.3* | -0.2 | . | -2.8 | 1.7 | 104.5 | -0.5 | 107.2 | -0.1
O=C(C1CCCO1)N1CCN(S(=O)(=O)c2ccccc2)CC1 (stereo unspecified) | 94.8 | 5.9* | -0.8 | 6.9 | 5.8 | -7.8 | 94.0 | 0.0 | 76.3 | -0.1
NC(=O)COC(=O)c1cccc(S(=O)(=O)N2CCCCC2)c1 | 106.8 | -0.1 | -0.4 | -6.4 | -0.6 | 6.2 | . | . | . | .
CC(C)n1c(N2CCN(CC(=O)NCc3cccs3)CC2)nc2ccccc21 | 97.8 | 1.5* | 0.1 | -1.9 | 8.7 | 3.2 | 104.7 | -0.2 | 76.3 | -0.3
CSc1nc(-c2ccco2)nn1C(=O)c1cccs1 | 93.2 | -0.1 | -0.9 | ? | -2.9 | -3.2 | . | . | . | .
O=C1OCc2ccc([N+](=O)[O-])cc21 | . | . | 0.1 | . | . | -1.2 | . | . | . | .
Cc1ccc(-c2cc(NC(=O)CCl)n(-c3ccccc3)n2)cc1 | 97.6 | 0.0 | -0.7 | 3.6 | 3.3 | -7.3 | . | . | . | .
COc1cccc(C(=O)O/N=C(\N)c2ccccn2)c1OC | 110.1 | 0.1 | -0.6 | 6.2 | -4.5 | 0.1 | . | . | . | .
CC(C)NC(=O)C(=O)NNC(=O)C12CC3CC(CC(C3)C1)C2 | 105.5 | 2.1* | -1.0 | -0.6 | 3.4 | 1.9 | 111.3 | 0.3 | 116.0 | 0.1
CCN(c1ccc(OC)cc1)S(=O)(=O)N1CCCC(C(=O)NC(C)c2ccccc2)C1 (stereo unspecified) | . | . | -0.1 | . | . | . | . | . | . | .
O=C(NCCc1ccc(Cl)cc1)C1CCC(CNc2nc(=S)[nH]c3ccccc23)CC1 (stereo unspecified) | 88.4 | -0.4 | -0.7 | 4.5 | -6.7 | -0.1 | . | . | . | .
Clc1cccc(-c2ccc(CNCCCN3CCOCC3)o2)c1 | 123.3 | 0.3 | 0.2 | -0.2 | -1.7 | 3.6 | . | . | . | .
CC1(C)Cc2ccccc2C(NNC(=O)c2ccc(Br)o2)=N1 | 96.0 | -2.8 | -0.6 | 0.8 | -0.7 | 3.2 | . | . | . | .
CC(=O)Nc1ccccc1OC(C)C(=O)NC(C)c1ccc(F)cc1 (stereo unspecified) | 65.5 | 5.8* | -0.7 | -0.1 | 2.5 | 4.1 | 116.8 | 0.0 | 131.3 | -0.1
COc1ccccc1C(=O)N(NC(=O)Oc1ccccc1)C(C)(C)C | 93.5 | 5.8* | -1.0 | 0.6 | 0.6 | 4.9 | 98.6 | -0.1 | 112.0 | -0.3
CC1CCC(C(C)C)C(NC(=O)c2ccncc2)C1 (stereo unspecified) | . | . | -0.2 | . | . | . | . | . | . | .

Assay outcomes as filed in PubChem.
